A selection: hits, their analogues and other compounds. The true share with any hit is near 2.4%.
IMP-1 inh = inhibitors of Pseudomonas aeruginosa IMP-1 metallo-beta-lactamase | purified IMP-1, nitrocefin hydrolysis, epi-absorbance fluorescence | inhibition, % at 5.6 µM | 0.45% of 290,000 active | AID 1556;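 active = inhibition above the mean plus 3 SD of all compounds in the same screening run, cut at about 4.5% in these data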;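 note: 0% = IMP-1 with DMSO and 100% = DMSO wells lacking enzyme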
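System – purified recombinant IMP-1 beta-lactamase · Input – IMP-1 dispensed at 0.2 nM · Timing – 15 min preincubation plus 25 min reaction at 25 °C · Signal – Epi-absorbance fluorescence, 480 nm excitation, 530 nm emission · Measure – percent IMP-1 inhibition derived from blank-referenced optical density · Controls – Enzyme-plus-DMSO low control, enzyme-free DMSO high control · Replication – singlicate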
VIM-2 inh = blocks Pseudomonas aeruginosa VIM-2 metallo-beta-lactamase; 0.89% of 290,000 active; inhibition, % at 5.6 µM; purified VIM-2, nitrocefin hydrolysis, epi-absorbance fluorescence;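 active = inhibition above the mean of all tested compounds plus 3 SD, cutoff set per screening run, cut at about 7.5% in these data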;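 note: red hydrolysis product quenches plate fluorescence so inhibitors raise well fluorescence; 0% = enzyme with DMSO and 100% = DMSO without enzyme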
M18AAP inhibitor = PfM18AAP enzyme inhibition; 1.2% of 290,000 active; AID 1822; recombinant PfM18AAP, H-Glu-NHMec fluorogenic cleavage; inhibition, % at 7.35 µM;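 active = inhibition above the campaign mean inhibition over all tested compounds plus 3 SD, cut at about 28% in these data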;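 note: 0% = plate median of test compound wells and 100% = 2 mM ZnCl2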
HGIII-sPLA2 inh = Inhibits HGIII-sPLA2 liposome hydrolysis, primary screen. inhibition, % at 12.2 µM. QFRET BODIPY PC-A2 liposome hydrolysis, fluorescence. AID 743126. Q9NZ20. 0.56% of 370,000 active;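 active = inhibition above mean plus 3 SD of compounds lying within the high and low control bounds, cut at about 19% in these data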;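 note: 0% = median of test compound wells and 100% = no enzyme DMSO wells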
Target sequence (Q9NZ20 whole entry, looked up): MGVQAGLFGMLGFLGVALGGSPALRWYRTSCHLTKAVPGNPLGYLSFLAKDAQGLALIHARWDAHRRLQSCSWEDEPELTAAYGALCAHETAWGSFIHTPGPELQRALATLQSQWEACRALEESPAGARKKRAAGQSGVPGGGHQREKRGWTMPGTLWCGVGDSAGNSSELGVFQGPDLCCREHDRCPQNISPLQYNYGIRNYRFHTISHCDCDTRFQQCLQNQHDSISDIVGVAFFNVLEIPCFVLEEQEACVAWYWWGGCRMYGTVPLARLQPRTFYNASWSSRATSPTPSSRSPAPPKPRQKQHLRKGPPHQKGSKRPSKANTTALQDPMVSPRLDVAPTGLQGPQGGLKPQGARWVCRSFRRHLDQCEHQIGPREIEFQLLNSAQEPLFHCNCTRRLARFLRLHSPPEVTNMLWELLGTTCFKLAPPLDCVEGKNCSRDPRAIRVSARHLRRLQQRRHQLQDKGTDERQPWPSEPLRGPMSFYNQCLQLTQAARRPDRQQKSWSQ
An asterisk follows results filed as active; . = no result shown.

SMILES | IMP-1 inh | VIM-2 inh | M18AAP inhibitor | HGIII-sPLA2 inh
OC[C@H]1O[C@@H](Oc2cc(O)cc(/C=C/c3ccc(O)cc3)c2)[C@H](O)[C@@H](O)[C@@H]1O | -2 | -4 | 40* | .
CC1C=CCC2C(=O)N(c3cccc(C(=O)Nc4ccc(Br)cc4)c3)C(=O)C12 (stereo not given) | -2 | 1 | -16 | -41
O=C(N/C(=C\c1ccco1)C(=O)N1CCCC1)c1ccccc1 | -1 | -3 | 32* | -3
COc1ccc(OCC(O)CNC(=O)Nc2ccccc2)cc1 (stereo not given) | 3 | 3 | 2 | -4
Cc1cc(O)ccc1Nc1nc(-c2cccs2)cs1 | -2 | -3 | 11 | -10
COCCNC(=O)C1(C)CCN(C(=O)COc2ccc(Cl)cc2Cl)C1 (stereo not given) | . | . | . | 7
Clc1ccc(C[n+]2csc3ccccc32)cc1 | -2 | -4 | 38* | -5
NS(=O)(=O)c1ccc(N=Nc2ccc(O)c3ncccc23)cc1 | 2 | -2 | 8 | 46*
CSc1sccc1/C=C(/C#N)C(=O)c1ccco1 | -1 | -2 | 31* | 7
C=CCN(CC#CCN(C)C(=O)c1cccn1C(=O)OC(C)(C)C)Cc1ccc(OC)cc1OC | . | . | . | 6
CN1CCN(c2ccc(NC(=O)COc3ccc4ccccc4c3)cc2)CC1 | 0 | 6 | 2 | -6
Cc1cc(Nc2ccc(Br)c(C)c2)n2nc(C)nc2n1 | -4 | 10* | -2 | 3
CC(C)c1ccc(CNC(=O)C(=O)NCCCn2ccnc2)cc1 | 30* | -1 | 1 | -5
CCC(C)c1ccc(-n2c(=O)c3ccccc3n3c(=S)[nH]nc23)cc1 (stereo not given) | -4 | -5 | 18 | 6
COc1cc(C2C(C#N)=C(N)Oc3cc(N(C)C)ccc32)cc2c1OCO2 (stereo not given) | -2 | -2 | 30* | -6
CCOC(=O)c1sc(NC(=O)CCN2CC(C)OC(C)C2)c(C(=O)OCC)c1C (stereo not given) | -3 | -1 | 4 | .
N#CCC[C@H]1CC[C@]2(CCCN(C(=O)c3ccno3)C2)O1 | . | . | . | 16
NC(Cc1ccc(C(F)(F)F)cc1)c1csc(Nc2cc(NCc3ccco3)ncn2)n1 (stereo not given) | . | . | . | 4
CCCCN(C)CCNC(=O)c1cc2c(=O)[nH]c3ccccc3c2n1C | -3 | 8.6* | 9 | 8
Cc1ccc(-c2cc(C(=O)NCCN3CCOCC3)no2)cc1 | 10* | -1 | 0 | 7
O=C1OC(Nc2ccc(F)c([N+](=O)[O-])c2)c2ccccc21 (stereo not given) | -3 | 0 | -1 | 1
Fc1ccc(-c2ccc(CNCc3ccccn3)o2)cc1 | -3 | 11* | 0 | -1
O=C(NNC(=O)c1ccc(Oc2ccc(C3SCCS3)cc2)o1)c1ccc(Cl)cc1 | 5.2* | -1 | 7 | -21
COc1ccc(C2CC(c3ccc(Cl)cc3)n3nc(N)nc3N2)cc1 (stereo not given) | 5.0* | -1 | -2 | 4
CC(=O)Nc1ccc2c(CSc3nncs3)cc(=O)oc2c1 | 5.4* | 3 | 20 | -6
SMILES | IMP-1 inh | VIM-2 inh | M18AAP inhibitor | HGIII-sPLA2 inh
N#Cc1cccc(N=c2ssnc2Cl)c1 | -3 | -2 | 29* | 10
CCC1(C)Cc2c(sc3nc(SC)[nH]c(=S)c23)CO1 (stereo not given) | -4 | 8.1* | -1 | .
COc1cc(C2OCC3C(c4ccc(OC5OC(CO)C(O)C(O)C5O)c(OC)c4)OCC23)ccc1O (stereo not given) | 0 | -3 | 41* | -3
Cc1cccc(NC(=S)NNc2cccc(Cl)c2)c1 | -1 | -4 | 24 | 10
Cc1cc(C)cc(Nc2cc(C)nc3nc(C)nn23)c1 | -2 | 22* | 4 | -4
CC(=O)Nc1ccccc1-c1ccccc1[N+](=O)[O-] | . | . | . | 1
COc1cccc(CNC(=O)Cc2ccc(-c3ccccc3)cc2)c1 | 19* | -1 | 7 | -8
CN(C)c1cc(Nc2cccc(O)c2)c([N+](=O)[O-])c2nonc12 | -3 | 2 | -2 | -3
Cc1sc2ncnc(-n3cnc4ccccc43)c2c1C | 7.3* | 0 | -13 | 6
COc1cc(C(=O)N(Cc2ccccc2)c2cccc(C)c2)ccc1OCC(=O)N1CCOCC1 | . | . | . | 6
CCCCc1nc(Cl)c(CO)n1Cc1ccc(-c2ccccc2-c2nn[nH]n2)cc1 | -4 | -2 | -4 | -7
CC(C)Oc1cccc(C(=O)N/N=C/c2coc3ccccc3c2=O)c1 | 5.3* | -7 | 12 | -8

Screens as filed in PubChem BioAssay.
